In series [1] the target is T1, Steroid 17-alpha-hydroxylase/17,20 lyase (Homo sapiens, UniProt P05093).
T1 sequence (P05093 whole entry): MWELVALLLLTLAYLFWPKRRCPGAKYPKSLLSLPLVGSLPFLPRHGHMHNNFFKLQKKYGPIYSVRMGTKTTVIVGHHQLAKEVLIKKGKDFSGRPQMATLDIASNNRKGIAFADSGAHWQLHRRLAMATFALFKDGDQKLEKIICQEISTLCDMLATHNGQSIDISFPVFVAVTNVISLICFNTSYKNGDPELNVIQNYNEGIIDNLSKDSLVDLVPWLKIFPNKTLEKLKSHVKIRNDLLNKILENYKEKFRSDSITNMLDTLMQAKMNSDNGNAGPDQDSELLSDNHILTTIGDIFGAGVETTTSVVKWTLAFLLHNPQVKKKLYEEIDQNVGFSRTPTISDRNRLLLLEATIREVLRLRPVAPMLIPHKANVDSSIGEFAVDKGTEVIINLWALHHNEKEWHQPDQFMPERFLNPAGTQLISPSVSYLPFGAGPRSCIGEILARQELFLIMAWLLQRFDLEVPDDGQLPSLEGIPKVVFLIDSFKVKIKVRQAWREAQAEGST
Nature of the series: Inhibition of human recombinant CYP17 lyase activity using 17alpha-hydroxypregnenolone as substrate by HPLC/MS/MS method. An outline of the steps: (§1)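 Recombinant human CYP17 expressed in a yeast microsome system, run with an NADPH-regenerating system. Hydroxylase and lyase products analysed by HPLC/MS/MS. IC50 from a 4-parameter logistic fit of the dose-response data.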

The target of series [2] is Cytochrome P450 3A4 (Homo sapiens, UniProt P08684). The series is described as follows: Inhibition of human hepatocyte microsome CYP3A4 using testosterone as substrate by HPLC/MS/MS method. In kind it is ADME. An outline of the steps:
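Pooled human hepatocyte microsome preparation with an NADPH-regenerating system. Product analysed by HPLC/MS/MS. IC50 from a 4-parameter logistic fit of the dose-response data.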

The subject of series [3] is CYP3A4 versus CYP17 lyase. The series is described as follows: Selectivity ratio of IC50 for human hepatocyte microsome CYP3A4 to IC50 for human recombinant CYP17 lyase activity. In kind it is ADME, cell-based. Conditions: read-out: Ratio IC50. An outline of the steps: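 Ratio of human CYP3A4 IC50 (pooled human hepatocyte microsomes) to human CYP17 lyase IC50 (recombinant enzyme, yeast microsomes). Both IC50 values from HPLC/MS/MS product analysis with a 4-parameter logistic fit.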

Series [4] has as its target T1, Steroid 17-alpha-hydroxylase/17,20 lyase. The series is described as follows: Selectivity ratio of IC50 for human recombinant CYP17 hydroxylase activity to IC50 for human recombinant CYP17 lyase activity. An outline of the steps: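 Lyase selectivity expressed as human hydroxylase IC50 divided by human lyase IC50. Both values come from recombinant human CYP17 in a yeast microsome system, with products analysed by HPLC/MS/MS and 4-parameter logistic fitting.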

Series [5] has the same target. Nature of the series: Inhibition of human recombinant CYP17 hydroxylase activity by HPLC/MS/MS method. A digest of the protocol: as §1
The target in series [6] is T2, Steroid 17-alpha-hydroxylase/17,20 lyase (Rattus norvegicus, UniProt P11715).
T2 sequence (P11715 whole entry): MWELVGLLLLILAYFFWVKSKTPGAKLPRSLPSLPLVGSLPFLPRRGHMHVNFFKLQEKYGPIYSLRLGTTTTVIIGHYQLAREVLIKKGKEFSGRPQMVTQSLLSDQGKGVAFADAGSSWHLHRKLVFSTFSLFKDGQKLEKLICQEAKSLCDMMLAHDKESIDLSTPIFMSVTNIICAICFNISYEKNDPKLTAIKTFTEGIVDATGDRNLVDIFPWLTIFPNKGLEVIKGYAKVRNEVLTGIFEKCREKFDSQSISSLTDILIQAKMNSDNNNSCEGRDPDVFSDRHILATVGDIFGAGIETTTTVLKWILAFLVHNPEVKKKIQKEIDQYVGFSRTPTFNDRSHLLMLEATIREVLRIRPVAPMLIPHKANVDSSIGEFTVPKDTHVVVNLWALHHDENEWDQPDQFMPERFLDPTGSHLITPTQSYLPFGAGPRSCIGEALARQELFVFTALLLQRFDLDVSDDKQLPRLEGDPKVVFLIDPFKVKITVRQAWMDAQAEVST
Nature of the series: Inhibition of rat testicular microsome CYP17 lyase activity using 17alpha-hydroxypregnenolone as substrate by HPLC/MS/MS method. A digest of the protocol:
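Rat testicular microsome preparation with an NADPH-regenerating system. Product analysed by HPLC/MS/MS. IC50 taken from a 4-parameter logistic fit of the dose-response data.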

Series [7] concerns CYP3A4 versus CYP17 lyase. The series is described as follows: Selectivity ratio of IC50 for human hepatocyte microsome CYP3A4 to IC50 for rat testicular microsome CYP17 lyase activity.
Series [8] in a line: Metabolic stability in human liver microsomes assessed as compound remaining after 60 mins. In kind it is ADME. The following applies: read-out: Stability. An outline of the steps:
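Incubation in human liver microsomes for 60 min. Read-out is the percentage of parent compound remaining.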

Series [9] concerns Hamster. The series is described as follows: Inhibition of CYP17 in gonadally-intact hamster assessed as progesterone level in serum at 50 mg/kg, po after 2 hrs by LC/MS/MS analysis (reference value: 1.02 +/- 0.05 ng/mL). The format is functional, Cricetinae.
The target of series [10] is T2, Steroid 17-alpha-hydroxylase/17,20 lyase. The series is described as follows: Inhibition of rat testicular microsome CYP17 hydroxylase activity by HPLC/MS/MS method. A digest of the protocol:
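Rat testicular microsomal preparation as the enzyme source, with an NADPH-regenerating system. Reaction product was analysed by HPLC/MS/MS. IC50 was derived from a 4-parameter logistic fit of the dose-response data.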

In series [11] the test system is Hamster. Nature of the series: Inhibition of CYP17 in gonadally-intact hamster assessed as testosterone level in serum at 50 mg/kg, po after 2 hrs by LC/MS/MS analysis (reference value: 1.98 +/- 0.057 ng/mL). In kind it is functional, Cricetinae.

18 compounds from ChEMBL document CHEMBL3259743, “Highly-selective 4-(1,2,3-triazole)-based P450c17a 17,20-lyase inhibitors” (Bioorg Med Chem Lett, 2014) can be followed below.

SMILES strings stand for the structures. pIC50: −log10 of the molar value. Bounds are passed on as bounds.

Cytochrome P450 3A4, sequence (P08684 whole entry): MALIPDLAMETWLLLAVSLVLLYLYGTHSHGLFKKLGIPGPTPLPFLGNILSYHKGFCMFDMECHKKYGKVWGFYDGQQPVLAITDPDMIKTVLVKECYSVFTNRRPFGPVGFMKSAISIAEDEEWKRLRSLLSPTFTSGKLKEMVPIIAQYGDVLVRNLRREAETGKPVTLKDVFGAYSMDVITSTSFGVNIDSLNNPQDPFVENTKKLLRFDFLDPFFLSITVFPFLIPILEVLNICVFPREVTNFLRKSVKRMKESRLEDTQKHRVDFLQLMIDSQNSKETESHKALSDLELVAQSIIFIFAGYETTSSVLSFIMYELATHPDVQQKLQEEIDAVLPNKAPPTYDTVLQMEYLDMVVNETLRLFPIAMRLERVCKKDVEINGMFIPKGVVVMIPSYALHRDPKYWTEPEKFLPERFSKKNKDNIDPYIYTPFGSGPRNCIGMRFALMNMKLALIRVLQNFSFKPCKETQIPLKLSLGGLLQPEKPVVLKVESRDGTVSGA

Broadly, the pIC50 is −log10 of the IC50, conventionally taken in molar units. As for `CC(C)C(O)(c1ccc2cc(-c3cccs3)ccc2c1)c1c[nH]nn1` (racemic), the pIC50 in [1] is under 5.40; in series [2], 4.09; in [5], 4.89. Besides, the selectivity ratio in series [3] was under 20. In series [4], the “Ratio IC50” value is on record as under 3.

Consider `COc1cc2ccc(C(O)(c3cc[nH]n3)C(C)C)cc2cc1OC` (racemic), for which the figures for the pIC50 in series [6] and in series [2] were 5.80 and 5.74, respectively.

For the compound `COc1cc2ccc(C(O)(c3cn[nH]c3)C(C)C)cc2cc1OC` (racemic), the pIC50 is 6.37 in series [6] and 4.57 in series [2].

With `COc1cc2ccc(C(O)(c3c[nH]nn3)C(C)C)cc2cc1OC` (racemic), the selectivity ratio is 317 in [7] and 320 in series [3]. Further, the pIC50 in series [1] is 6.74; in series [2], 4.24; in series [5] it was 5.64. The remaining at 1 h in [8] turned out to be 29%. In series [4], the “Ratio IC50” value is reported as 13.

As for `COc1cc2ccc(C(O)(c3nc[nH]n3)C(C)C)cc2cc1OC` (racemic), the pIC50 was 5.15 in [6] and 4.00 in [2].

In series [2], `COc1cc2ccc(C(O)(c3cncs3)C(C)C)cc2cc1OC` (racemic) had a pIC50 of 6.11.

Consider `COc1cc2ccc(C(O)(c3cnco3)C(C)C)cc2cc1OC` (racemic), for which the figures for the pIC50 in series [6] and in series [2] were 7.07 and 5.19, respectively.

On to `COc1cc2ccc(C(O)(c3cccnc3)C(C)C)cc2cc1OC` (racemic), for which the figures for the pIC50 in series [6] and in [2] were 5.38 and 5.03, respectively.

For the compound `COc1cc2ccc(C(O)(c3ccncc3)C(C)C)cc2cc1OC` (racemic), the figures for the pIC50 in series [6] and in series [2] were 7.22 and 5.35, respectively.

In the case of `COc1cc2ccc(C(O)(c3ccncn3)C(C)C)cc2cc1OC` (racemic), the pIC50 in [2] was 4.74.

For the compound `COc1cc2ccc(C(O)(c3c[nH]cn3)C(C)C)cc2cc1OC` (racemic), the Activity amounted to 3.9 ng/mL in series [9] and 0.3 ng/mL in series [11]. Moreover, the pIC50 in series [6] was 7.54; in series [10], 6.85; in [1], 7.30; in [2] it was 5.80; in series [5], 6.66. Further, the selectivity ratio in series [3] came out at 32. The “Ratio IC50” value in series [4] is on record as 4.4.

For `CC(C)C(O)(c1ccc2cc(OC(F)F)c(OC(F)F)cc2c1)c1c[nH]nn1` (racemic), the pIC50 in [1] was 6.77; in series [5], 6.16. In [8], the remaining at 1 h amounted to 54%.

As to `CC(C)C(O)(c1ccc2cc(OCC(F)(F)F)c(OCC(F)(F)F)cc2c1)c1c[nH]nn1` (racemic), the pIC50 in [1] was 6.51; in [2], 4.60; in series [5], 5.43. Besides, the selectivity ratio in series [3] was determined as 80. The “Ratio IC50” value in series [4] came out at 12.

Turning to `CC(C)C(O)(c1ccc2cc(-c3cnco3)ccc2c1)c1c[nH]nn1` (racemic), the figures for the pIC50 in [1], in series [2] and in [5] were 6.03, 3.99 and 4.89, respectively. The selectivity ratio in [3] is 110. Also, the “Ratio IC50” value in series [4] is reported as 14.

Turning to `CC(C)C(O)(c1ccc2cc(OC(F)F)ccc2c1)c1c[nH]nn1` (racemic), the pIC50 is 6.48 in series [1], 4.85 in series [2] and 7.13 in [5]. Further, the selectivity ratio in [3] was found to be 42. Further, the “Ratio IC50” value in [4] came to 0.22.

With `CC(C)C(O)(c1ccc2cc(OCC(F)(F)F)ccc2c1)c1c[nH]nn1` (racemic), the values for the negative-log IC50 (pIC50) in [1], in [2] and in series [5] were 6.24, at most 3.71 and 6.00, respectively. In addition, the selectivity ratio in [3] was at least 340. The “Ratio IC50” value in series [4] stood at 1.8.

As for `CC(=O)O[C@H]1CC[C@@]2(C)C(=CC[C@@H]3[C@@H]2CC[C@]2(C)C(c4cccnc4)=CC[C@@H]32)C1` [ABIRATERONE ACETATE], the figures for the Activity in series [9] and in series [11] were 2.1 ng/mL and 0.3 ng/mL, respectively.

For `CC(C)[C@](O)(c1ccc2cc(OC(F)F)c(OC(F)F)cc2c1)c1c[nH]nn1` [SEVITERONEL], the Activity was 1.2 ng/mL in [9] and 0.37 ng/mL in series [11].
